MrgX1 antagonist: antagonists of human MrgX1 receptor; Q96LB2; MRGX1-HEK293 calcium flux, Fluo-4, BAM8-22 antagonism; active compounds read low; B-score at 10 µM; hit rate 1.3% among 310,000; AID 588676;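 active means calcium-response B-score plate-corrected more than 3 library SD below zero, starting fluorescence within 5 deviations, no agonist response on first addition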;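 further: peak minus trough fluorescence over baseline after final BAM8-22 challenge near maximal dose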
Target sequence (Q96LB2 whole entry, looked up): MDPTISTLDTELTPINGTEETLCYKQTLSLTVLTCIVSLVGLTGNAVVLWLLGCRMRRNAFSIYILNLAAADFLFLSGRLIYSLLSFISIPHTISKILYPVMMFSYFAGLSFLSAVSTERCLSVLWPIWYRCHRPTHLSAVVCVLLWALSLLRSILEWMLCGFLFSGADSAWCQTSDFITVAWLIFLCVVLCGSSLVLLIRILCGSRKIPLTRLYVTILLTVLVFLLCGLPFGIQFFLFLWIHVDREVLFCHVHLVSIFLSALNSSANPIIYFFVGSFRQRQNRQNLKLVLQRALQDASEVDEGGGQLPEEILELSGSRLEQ
MrgX1 allo act: allosterically activates human MrgX1 receptor signaling; Q96LB2; MrgX1-HEK293, Fluo-4 calcium flux, FDSS; active compounds read high; B-score at 10 µM; hit rate 0.63% among 310,000;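 active means plate-corrected calcium response at least 3 library SD above typical, normal starting fluorescence, not activating the receptor alone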;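 further: compound read alongside a low EC10 to EC30 dose of BAM8-22 agonist; peak minus trough fluorescence over baseline measured at the second addition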
RGS4 pot: RGS4 potentiation or activation; HEK293 M3R/inducible RGS4, carbachol calcium flux Fluo4; active compounds read low; B-score at 10 µM; hit rate 0.92% among 310,000;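 active means B-score of the integrated calcium signal more than 4 SD below the library mean, with starting fluorescence not abnormally high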;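 further: negative B-score means reduced calcium response which marks RGS4 activation or potentiation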
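test system = HEK293 cells with stable M3R and inducible RGS4 | schedule = recording 10 s baseline at 1 Hz, 100 s post-agonist | technique = Fluo4-AM (2 µM) calcium-flux fluorescence, kinetic read | measure = Agonist-evoked peak-minus-minimum fluorescence over baseline, integrated ratio, B score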
RGS4 inh: inhibitors of human RGS4. HEK293 M3R/RGS4 inducible, Fluo-4 calcium flux; active compounds read high; triggered by carbachol at its EC20. B-score at 10 µM. hit rate 0.45% among 310,000. AID 463165;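 active means B-score, a plate-corrected calcium signal, over three deviations above library mean, with baseline fluorescence within five deviations of library mean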;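 further: RGS4 expression induced by doxycycline in cells with stable M3 receptor; B-score is computed from the integrated fluorescence ratio over baseline after carbachol; higher B-score means a larger calcium signal and so more RGS4 inhibition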
Target sequence (P49798 whole entry, looked up): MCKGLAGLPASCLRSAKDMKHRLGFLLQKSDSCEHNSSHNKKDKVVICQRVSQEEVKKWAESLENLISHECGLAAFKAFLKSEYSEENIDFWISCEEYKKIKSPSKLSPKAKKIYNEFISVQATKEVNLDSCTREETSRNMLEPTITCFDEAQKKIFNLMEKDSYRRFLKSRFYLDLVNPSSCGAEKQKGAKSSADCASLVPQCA
MrgX1 agonist: agonists of human MrgX1 receptor; Q96LB2; MrgX1-HEK293 cells, Fluo-4 calcium fluorescence, agonist mode; active compounds read high; B-score at 10 µM; hit rate 0.44% among 310,000; AID 588627;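 active means calcium response B-score plate-corrected fluorescence ratio at least 3 library SD, with starting fluorescence B-score inside 5 SD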
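Material – MrgX1-expressing HEK293 cells · Input – 15,000 cells seeded per well · Dosing – compound as first of three additions · Times – overnight seeding, then 1 h dark dye loading · Measured by – kinetic Fluo-4 NW fluorescence of intracellular calcium · Read-out – B-scored fluorescence response ratio · Benchmarks – positive and negative control wells on each plate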
MrgX1 PAM conf: human MrgX1 positive allosteric modulation, re-confirmation; hit rate 13% among 1,200; activation (ratio percentage), % at 10 µM; shares compounds with MrgX1 allo act; MrgX1-HEK293, Fluo-4 calcium fluorescence, FDSS; AID 602413;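 active means ratio at least 3 SD above the weak peptide control, stable starting fluorescence, no direct agonism earlier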;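 further: compound followed by low BAM8-22 agonist challenge near EC20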
HEK293 Ca flux: activity in parental HEK293 cells lacking MrgX1; shares compounds with MrgX1 antagonist; Fluo-4 calcium fluorescence, FDSS; fluorescence ratio F(max-min)/F0 at 10 µM; hit rate 2% among 4,000; AID 624111;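 active means duplicate-averaged calcium fluorescence ratio at least three times the standard deviation of buffer wells, a nonspecific response in parental cells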
HEK293 Ca counter: activity in parental HEK293 cells without MrgX1; shares compounds with MrgX1 antagonist; parental HEK293 calcium flux, Fluo-4 fluorescence ratio; active compounds read high; fluorescence ratio F(max-min)/F0 at 10 µM; hit rate 0.4% among 4,000; AID 624114;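 active means calcium fluorescence ratio, averaged over duplicates, at least 3 SD of the buffer-well ratio, meaning a nonspecific response in receptor-free cells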;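 further: untransfected parental HEK293 lacking MrgX1 used as counterscreen for MrgX1 allosteric activators; fluorescence change taken during the second addition on a kinetic imager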
HEK293 Ca cntr2: activity in parental HEK293 cells lacking MrgX1 receptor | fluorescence ratio F(max-min)/F0 at 10 µM | hit rate 8.7% among 4,000 | shares compounds with MrgX1 antagonist | Fluo-4 calcium fluorescence (FDSS); active compounds read high;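 active means calcium fluorescence ratio at least three times the spread of buffer wells, meaning a non-specific response in parental cells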
Hits are given with their value; – = inactive; · = no result shown. Compounds with a hit are over-represented: about 3.5% of the library has one in this group of screens.

SMILES	MrgX1 antagonist	MrgX1 allo act	RGS4 pot	RGS4 inh	MrgX1 agonist	MrgX1 PAM conf	HEK293 Ca flux	HEK293 Ca counter	HEK293 Ca cntr2
O=C(CCN1CCOCC1)NC1CCCN(Cc2ccccc2F)C1 (stereo not given)	–	–	–	–	–	·	·	·	·
O=C(N/N=C/c1ccc(Cl)cc1)c1cc(-c2cccnc2)nc2ccccc12	–	–	–	–	–	·	·	·	·
Cc1onc(-c2ccccc2)c1C(=O)N/N=C/c1c(F)cccc1Cl	–	–	–	–	–	·	·	·	·
c1ccc2nc(-c3ccc(-n4ccnc4)cc3)ccc2c1	–	8.9	–	–	–	–	–	–	–
Cc1nc(-c2cccc(NC(=O)c3cccs3)c2)cs1	–	–	–	–	–	·	·	·	·
CCCn1c(SCC(=O)Nc2ccccc2Cl)n[nH]c1=O	–	6.59	–	–	–	–	–	–	–
C=CCn1c(C)cc(C(=O)CSc2nc3ccccc3c(=O)[nH]2)c1C	–	–	·	·	–	·	·	·	·
OC(CN1CCOCC1)Cn1c2ccccc2c2ccccc21 (stereo not given)	–	–	–	–	–	·	·	·	·
O=C(c1ccco1)N1CCN(c2ccc(N3CCCCC3)nn2)CC1	–	–	–	–	–	·	·	·	·
C/C(=N\O)C(=O)Nc1ccccc1	–	–	–	–	–	·	·	·	·
COC(=O)c1ccccc1NC(=O)c1ccccc1N(C)S(C)(=O)=O	–	10.3	–	–	–	–	–	–	–
COc1ccccc1NC(=O)c1ccc(S(=O)(=O)NCc2ccco2)cc1	–	–	–	–	–	·	·	·	·
COc1ccccc1C(O)(c1ccccc1)C(CN1CCOCC1)c1ccccc1 (stereo not given)	–	9.1	–	–	–	–	–	–	–
CC(OC(=O)Cn1cnc2ccccc2c1=O)C(=O)NCc1ccccc1 (stereo not given)	–	–	–	–	–	·	·	·	·
O=C(CSCc1c(Cl)cccc1Cl)N1CCOCC1	–	–	–	–	–	·	·	·	·
O=C(CN(C1CCCCC1)C1CCCCC1)N1CCc2ccccc2C1	–	8.79	–	–	–	–	–	–	–
COc1ccc(NC(=S)N2CCCC(c3nc4ccc(C)cc4[nH]3)C2)c(OC)c1 (stereo not given)	–	–	–	–	–	·	·	·	·
COc1ccc(OCC(=O)Nc2ccccc2-c2ccccc2)cc1	–	12	–	–	–	–	–	–	–
CC1CCN(C(=O)c2ccc(-c3ccccc3Cl)o2)CC1	–	7.64	–	–	–	–	–	–	–
CC(C)(C)NC(=O)CSc1nc(-c2ccc(F)cc2)cs1	–	9.38	–	–	–	–	–	–	–
Cc1cc(C)c2c(=O)n(CC(=O)Nc3ccc(Br)c(C)c3)sc2n1	–	7.1	–	–	–	–	–	–	–
Cc1ccncc1C(N)=O	–	8.14	–	–	–	–	–	–	–
Cc1c(Cc2ccccc2)sc(NC(=O)C(C)(C)C)c1C(N)=O	–	–	–	–	–	·	·	·	·
Cc1nc2ccc(Cl)cc2c(-c2ccccc2Cl)c1CC(=O)O	–	–	–	–	–	·	·	·	·
COc1ccccc1NC(=O)N1c2ccc(F)cc2CCC1C (stereo not given)	–	10	–	–	–	–	–	–	–
SMILES	MrgX1 antagonist	MrgX1 allo act	RGS4 pot	RGS4 inh	MrgX1 agonist	MrgX1 PAM conf	HEK293 Ca flux	HEK293 Ca counter	HEK293 Ca cntr2
Cc1cc(Cl)cc(Br)c1OCCCCn1cncn1	–	6.9	–	–	–	–	–	–	–
Cc1ccc(C(F)(F)F)cc1NC(N)=S	–	7.2	–	–	–	–	–	–	–
Cc1[nH][nH]c(=O)c1C(c1ccc(-c2ccc(Cl)c(Cl)c2)o1)c1c(C)[nH][nH]c1=O	–	–	–	–	–	·	·	·	·
CCCCCN1CC(=O)N2C(C)c3[nH]c4ccccc4c3C[C@H]2C1=O (stereo not given in full)	–	14	–	–	–	–	–	–	–
CCN(CC)C(=S)SCc1csc(CC(=O)Nc2ccccc2C)n1	–	9.8	–	–	–	–	–	–	–
CCOC(=O)CSc1nc2cc3c(cc2cc1C#N)OCO3	–	–	·	·	–	·	·	·	·
Cc1[nH]c2ccccc2c1C(=O)CN1CC(C)OC(C)C1 (stereo not given)	–	–	–	–	–	·	·	·	·
NNc1nnc2c3cc(F)ccc3n(CCc3ccccc3)c2n1	–	–	–	–	–	·	·	·	·
CCOc1ccc(CN(C)C(=O)[C@H](C)NC(=O)c2ccco2)cc1OC	–	–	–	–	–	·	·	·	·
CC1(C)c2ccccc2-c2nc3ccccc3cc2C1O (stereo not given)	–	9.61	–	–	–	–	–	–	–
CCOC(=O)CNC(=O)CSc1nc(-c2ccc(OC)cc2)ns1	–	12	–	–	–	–	–	–	–
O=C(CSc1nnnn1C1CCCC1)Nc1ccccc1N1CCOCC1	–	7.9	–	–	–	–	–	–	–
CCCOc1ccc(-c2nn(-c3ccccc3)cc2/C=C2\SC(=S)N(C3CCS(=O)(=O)C3)C2=O)cc1 (stereo not given)	–	–	–	–	–	·	·	·	·
CCOc1cc(CNCc2cccnc2)cc(Br)c1OCC(N)=O	–	–	–	–	–	·	·	·	·
CCOC(=O)c1sc(Nc2ccccc2Cl)nc1C	–	13	–	–	–	–	–	–	–
Fc1ccc(-c2csc(NC3=NCCC3)n2)cc1	–	12	–	–	–	–	–	–	–
CCC(C)NCCOc1ccccc1C (stereo not given)	–	13	–	–	–	–	–	–	–
NC1=NC[C@H](Cc2ccc(O)cc2)N1CCCCC1CCCCC1	–	9.3	–	–	–	–	–	–	–
COc1ccc(C(=O)NCC(=O)OCC(=O)c2ccc3c(c2)NC(=O)CO3)cc1	–	7.56	–	–	–	–	–	48	–
O=C(Nc1nc2ccc(F)cc2s1)c1cccs1	–	9.3	–	–	–	–	–	–	–
CCN(CC)N=Nc1ccc(S(=O)(=O)N2CCSC2C(=O)O)cc1 (stereo not given)	–	–	–	–	–	·	·	·	·

Assay outcomes (PubChem BioAssay)
